Measurements of several laboratories.
Lines come from different studies, so protocols differ.
gyrA: DNA gyrase subunit A (gyrA, Escherichia coli K-12, UniProt P0AES4)
gag-pol reverse transcriptase: Gag-Pol polyprotein, reverse transcriptase (gag-pol, Human immunodeficiency virus 1, UniProt P03366)
OPRD1: Delta-type opioid receptor (OPRD1, Homo sapiens, UniProt P41143)

| Structure (SMILES) | target | read-out | action | technique | endpoint | result |
| --- | --- | --- | --- | --- | --- | --- |
| CC(C)Oc1c(NC(=O)c2ccc(NC(=O)[C@H](CC(N)=O)NC(=O)c3ccc(NC(=O)c4ccc(C#N)s4)cc3)cc2)ccc(C(=O)Nc2ccc(C(=O)O)cc2)c1O | gyrA | enzyme activity | inhibitor | – | IC50 | 500 nM |
| N#Cc1ccc(Nc2nc(N)cc(Oc3ccc(-c4cccc(C#N)c4)cc3F)n2)cc1 | gag-pol reverse transcriptase | enzyme activity | inhibitor | – | IC50 | 340 nM |
| Cc1cc(C)cc(S(=O)(=O)c2c(C(=O)NCCCNS(=O)(=O)c3ccc(C#N)cc3)[nH]c3ccc(Cl)cc23)c1 | gag-pol reverse transcriptase | enzyme activity | inhibitor | ELISA | IC50 | 100 nM |
| CO[C@@H](C(N)=O)[C@H](NC(=O)c1ccc(NC(=O)c2ccc(C#N)cc2)cc1)C(=O)Nc1ccc(C(=O)Nc2ccc(C(=O)Nc3ccc(C(=O)O)cc3)c(O)c2OC(C)C)cc1 | gyrA | enzyme activity | inhibitor | – | IC50 | 400 nM |
| Cc1cc(C)cc(S(=O)(=O)c2c(C(=O)NCCCCCNS(=O)(=O)c3ccc(C#N)cc3)[nH]c3ccc(Cl)cc23)c1 | gag-pol reverse transcriptase | enzyme activity | inhibitor | ELISA | IC50 | 160 nM |
| CNc1nc(C#Cc2ccccc2)nc2c1ncn2[C@H]1[C@H](O)[C@H](O)[C@@H]2C[C@@H]21 | OPRD1 | ligand displacement | – | radioligand | Ki | > 10000 nM |
| N#Cc1ccc(Nc2nc(N)cc(Oc3c(F)cc(-c4ccc(C#N)c(F)c4)cc3F)n2)cc1 | gag-pol reverse transcriptase | enzyme activity | inhibitor | – | IC50 | 40 nM |
| CC(C)Oc1c(NC(=O)c2ccc(NC(=O)[C@H](CC(N)=O)NC(=O)c3ccc(NC(=O)Cc4ccc(C#N)cc4)cc3)cc2)ccc(C(=O)Nc2ccc(C(=O)O)cc2)c1O | gyrA | enzyme activity | inhibitor | – | IC50 | 16300 nM |
| Cc1cc(C)cc(S(=O)(=O)c2c(C(=O)NCCCNS(=O)(=O)c3ccccc3F)[nH]c3ccc(Cl)cc23)c1 | gag-pol reverse transcriptase | enzyme activity | inhibitor | ELISA | IC50 | 76 nM |
| CNC(=O)[C@@]12C[C@@H]1[C@@H](n1cnc3c(NC)cc(C#Cc4ccc(Cl)s4)nc31)[C@H](O)[C@@H]2O | OPRD1 | ligand displacement | – | radioligand | Ki | > 10000 nM |
| Cc1cc(C)cc(S(=O)(=O)c2c(C(=O)NCCCCNS(=O)(=O)c3ccc(Cl)cc3)[nH]c3ccc(Cl)cc23)c1 | gag-pol reverse transcriptase | enzyme activity | inhibitor | ELISA | IC50 | 94 nM |
| CNC(=O)[C@@]12C[C@@H]1[C@@H](n1cnc3c(NC)nc(C#Cc4ccc(Cl)s4)nc31)[C@H](O)[C@@H]2O | OPRD1 | ligand displacement | – | radioligand | Ki | > 10000 nM |
| CCCCN1CCC(COC(=O)c2ccc(N)c(OCF)c2)CC1 | 5-hydroxytryptamine receptor 3A (HTR3A, Homo sapiens, UniProt P46098) | cell-free assay | – | radioligand | Ki | > 10000 nM |
| CNC(=O)[C@@]12C[C@@H]1[C@@H](n1cnc3c(NC)nc(C#Cc4ccc(F)c(F)c4)nc31)[C@H](O)[C@@H]2O | OPRD1 | ligand displacement | – | radioligand | Ki | > 10000 nM |
| Cc1cc(C)cc(S(=O)(=O)c2c(C(=O)NCCNS(=O)(=O)c3ccc(F)cc3)[nH]c3ccc(Cl)cc23)c1 | gag-pol reverse transcriptase | enzyme activity | inhibitor | ELISA | IC50 | 66 nM |
| O[C@@H]1[C@H](O)[C@@H]2C[C@@H]2[C@H]1n1cnc2c(NCc3cccc(Cl)c3)ncnc21 | OPRD1 | ligand displacement | – | radioligand | Ki | > 10000 nM |
| CC(C)Oc1c(N)ccc(C(=O)Nc2ccc(C(=O)N[C@@H](CC(N)=O)C(=O)Nc3ccc(C(=O)Nc4ccc(C(=O)Nc5ccc(C(=O)O)cc5)c(O)c4OC(C)C)cc3)cc2)c1O | gyrA | enzyme activity | inhibitor | – | IC50 | 50000 nM |
